From PMC9394215 (Journal for Immunotherapy of Cancer, 2022)

Biological target: T1, human CD39 (Homo sapiens, UniProt P49961)
T1 sequence (P49961 1-510): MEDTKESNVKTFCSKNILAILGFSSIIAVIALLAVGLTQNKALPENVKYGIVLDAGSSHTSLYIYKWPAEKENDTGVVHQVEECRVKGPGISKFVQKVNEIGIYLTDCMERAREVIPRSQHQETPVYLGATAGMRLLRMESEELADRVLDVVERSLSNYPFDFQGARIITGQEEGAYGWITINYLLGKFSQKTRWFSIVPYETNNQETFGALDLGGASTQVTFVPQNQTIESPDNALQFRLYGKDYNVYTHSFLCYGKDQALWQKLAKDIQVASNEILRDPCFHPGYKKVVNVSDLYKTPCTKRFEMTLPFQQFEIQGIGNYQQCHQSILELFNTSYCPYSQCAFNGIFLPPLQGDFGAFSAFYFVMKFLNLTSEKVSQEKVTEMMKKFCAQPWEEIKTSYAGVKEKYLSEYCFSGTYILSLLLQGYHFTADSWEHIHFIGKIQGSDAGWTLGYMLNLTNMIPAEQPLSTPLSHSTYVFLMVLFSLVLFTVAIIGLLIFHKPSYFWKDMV
Assay type: biochemical
Conditions: for inhibition of CD39 (in words): library screen at 10 µM, figure 3
How it was run: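 CD39 came from human umbilical cord membranes (50.0 ng protein per well). Substrate was 50 µM ATP in 10 mM HEPES, 2 mM CaCl2, 1 mM MgCl2, pH 7.4, with ≤2% DMSO. Enzyme and test compound were preincubated 5 min at 37°C; reaction ran 15 min at 37°C. Malachite green/molybdate was added and A600 read after 20 min at 25°C, minus a heat-denatured enzyme blank. Screening was at 10 µM; curves spanned 0.1–300 µM; n=3.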

Row | Structure (SMILES) | inhibition at 10 µM (read-out: inhibition of human CD39) | inhibition of CD39 (in words)
1 | Cc1ccc(C(=O)Nc2ccc(CN3CCN(C)CC3)c(C(F)(F)F)c2)cc1C#Cc1cnc2cccnn12 [ponatinib, Ponatinib] | 33% | 
2 | C[C@@H](Oc1cc(-c2cnn(C3CCNCC3)c2)cnc1N)c1c(Cl)ccc(F)c1Cl [critozinib, Crizotinib] |  | did not inhibit
3 | CCc1cc2c(cc1N1CCC(N3CCOCC3)CC1)C(C)(C)c1[nH]c3cc(C#N)ccc3c1C2=O [alectinib, Alectinib] |  | did not inhibit
